dFosB activator – activators of delta FosB homodimer, primary screen, biochemical, fluorescence polarization, TAMRA-CDK5 oligo, single point | Protein FosB (Mus musculus), P13346 | purified delta FosB; percent of positive-control signal above neutral wells | activation, % at 25 µM | 0.99% of 340,000 active | AID 493131, 2011;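 active = mean activation above about 17%, with every replicate also reaching it, limit read from the data, passing the limit was not always enough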
HTR2A ag – mouse Htr2a agonists via beta-arrestin recruitment, primary screen, cell-based, luminescence | 5-hydroxytryptamine receptor 2A (Mus musculus), P35363 | CHO-K1 mHTR2A beta-arrestin complementation; percent of 30 µM serotonin response | activation, % at 7.6 µM | 0.66% of 360,000 active | AID 624169, 2012;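 active = activation above a run cutoff, the mean activation of all tested compounds plus 3 SD, cut at about 14% in these data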
Target sequence (P35363 whole entry, looked up): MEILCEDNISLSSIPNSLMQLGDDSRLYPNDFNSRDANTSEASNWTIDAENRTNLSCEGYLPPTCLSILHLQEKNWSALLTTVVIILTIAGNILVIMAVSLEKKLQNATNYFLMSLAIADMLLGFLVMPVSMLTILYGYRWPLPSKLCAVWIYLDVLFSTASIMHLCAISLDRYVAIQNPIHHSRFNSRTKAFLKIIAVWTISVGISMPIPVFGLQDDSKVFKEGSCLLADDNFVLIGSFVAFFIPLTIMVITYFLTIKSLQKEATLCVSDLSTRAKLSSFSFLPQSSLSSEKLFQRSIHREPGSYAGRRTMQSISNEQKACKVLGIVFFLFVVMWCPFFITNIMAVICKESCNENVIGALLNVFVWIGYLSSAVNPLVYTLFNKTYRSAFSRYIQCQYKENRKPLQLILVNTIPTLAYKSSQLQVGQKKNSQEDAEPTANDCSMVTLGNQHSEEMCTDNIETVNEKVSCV
IMP-1 inh-1 – IMP-1 metallo-beta-lactamase inhibitors, primary screen, biochemical, epi-absorbance readout, Pseudomonas aeruginosa enzyme; AID 1556, 2009; purified IMP-1, nitrocefin hydrolysis, epi-absorbance fluorescence; metallo-beta-lactamase IMP-1 (Pseudomonas aeruginosa); inhibition, % at 5.6 µM; 0.45% of 290,000 active;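 active = inhibition above the mean plus 3 SD of all compounds in the same screening run, cut at about 4.5% in these data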
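Assay system: purified recombinant IMP-1 beta-lactamase. Input: IMP-1 0.2 nM before substrate addition. Buffer or medium: Zinc- and detergent-supplemented HEPES buffer, pH 7.1. Schedule: 25 °C, 15 min preincubation, 25 min reaction. Signal: Epi-absorbance fluorescence, 480 nm excitation, 530 nm emission. Evaluation: percent inhibition from optical density relative to buffer-blank wells.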
VIM-2 inh – VIM-2 metallo-beta-lactamase inhibitors, primary screen, biochemical, epi-absorbance readout, Pseudomonas aeruginosa enzyme | purified VIM-2, nitrocefin hydrolysis, epi-absorbance fluorescence | inhibition, % at 5.6 µM | 0.89% of 290,000 active;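 active = inhibition above the mean of all tested compounds plus 3 SD, cutoff set per screening run, cut at about 7.5% in these data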;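 also: red hydrolysis product quenches plate fluorescence so inhibitors raise well fluorescence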
IMP-1 inh-2 – IMP-1 metallo-beta-lactamase inhibitors, confirmation, selectivity assay for selective VIM-2 inhibitor project, biochemical, epi-absorbance readout, triplicate; shares compounds with VIM-2 inh; purified IMP-1, nitrocefin hydrolysis, epi-absorbance fluorescence; inhibition, % at 5.6 µM; 1,300 tested, under 10 active; call rule not given here
VIM-2 FRET inh – VIM-2 inhibitors in FRET format, confirmation, artefact control for selective VIM-2 inhibitor project, biochemical, epi-absorbance artifact exclusion; purified VIM-2, CCF2 FRET substrate hydrolysis; inhibition, % at 5.6 µM; 23% of 1,300 active; AID 1857, 2009; shares compounds with VIM-2 inh;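 active = inhibition above the mean of all tested compounds plus 3 SD, cut at about 19% in these data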
TEM-1 inh – TEM-1 serine beta-lactamase inhibitors, counter-screen for VIM-2 inhibitor project, biochemical, epi-absorbance, HTS; shares compounds with VIM-2 inh; Purified TEM-1, nitrocefin hydrolysis, epi-absorbance fluorescence; inhibition, % at 5.6 µM; 3% of 1,300 active; AID 1866, 2009;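 active = inhibition above that campaign's mean inhibition plus 3 SD, cut at about 0.46% in these data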
Target sequence (P62593 whole entry, looked up): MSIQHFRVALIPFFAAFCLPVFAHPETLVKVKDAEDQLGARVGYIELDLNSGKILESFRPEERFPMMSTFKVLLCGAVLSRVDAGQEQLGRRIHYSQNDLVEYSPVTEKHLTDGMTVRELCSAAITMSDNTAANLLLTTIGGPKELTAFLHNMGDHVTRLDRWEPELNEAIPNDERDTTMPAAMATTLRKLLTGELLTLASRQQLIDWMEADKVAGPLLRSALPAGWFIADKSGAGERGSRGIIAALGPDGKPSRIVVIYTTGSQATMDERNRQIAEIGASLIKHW
VIM-2 confirm 2 – VIM-2 metallo-beta-lactamase inhibitors, confirmation, biochemical, epi-absorbance, hits shared with IMP-1 screen; 96% of 1,300 active; AID 2187, 2009; purified VIM-2, nitrocefin hydrolysis; shares compounds with VIM-2 inh; inhibition, % at 5.6 µM;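 active = inhibition of the VIM-2 beta-lactamase enzyme above about 11% from the earlier first-round screen, limit read from the data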
Of the large screens only hits and unclear results are named; the others gave an inactive call (follow-up assays come after a bar, where shown). Sampled rows, rich in hits. Any-hit rate of the full collection: about 2.5%.

CC1CCCC(C)N1C(=O)CSc1nnc(NC(=O)c2cccs2)s1 (stereo not drawn)	VIM-2 inh 19.6 | IMP-1 inh-2 inactive | VIM-2 FRET inh 51.9 | TEM-1 inh inactive | VIM-2 confirm 2 36.8
C=CCNC(=O)c1cc2c(=O)n3cccc(C)c3nc2s1	VIM-2 inh 18.9 | IMP-1 inh-2 inactive | VIM-2 FRET inh inactive | TEM-1 inh inactive | VIM-2 confirm 2 26.1
O=C(NCC1CCCN1S(=O)(=O)c1cccs1)c1cccc(Cl)c1 (stereo not drawn)	none (no result: IMP-1 inh-1, VIM-2 inh)
O=C(NC1CCS(=O)(=O)C1)c1ccc(S(=O)(=O)N2CCCCC2)cc1 (stereo not drawn)	none
Cc1sc2ncnc(Oc3ccc(-n4ccnc4)cc3)c2c1C	VIM-2 inh 73.7 | IMP-1 inh-2 inactive | VIM-2 FRET inh inactive | TEM-1 inh inactive | VIM-2 confirm 2 85.0
O=C(CCN1C(=O)/C(=C/c2ccccc2)SC1=S)NCCc1ccc(O)cc1	none
CCOC(=O)c1cccc(-n2cccc2/C=C2\NC(=O)N(CC(=O)O)C2=O)c1	none (no result: IMP-1 inh-1, VIM-2 inh)
Cc1c(C)c2c(OCC(=O)Nc3cccnc3)cc3c(c2oc1=O)CCC(C)(C)O3	VIM-2 inh 41.5 | IMP-1 inh-2 inactive | VIM-2 FRET inh inactive | TEM-1 inh inactive | VIM-2 confirm 2 51.9
Cc1ccccc1-n1c(-c2ccco2)n[nH]c1=S	VIM-2 inh 13.5 | IMP-1 inh-2 inactive | VIM-2 FRET inh 44.9 | TEM-1 inh inactive | VIM-2 confirm 2 31.4
CC(C)Nc1nnc(SCC(=O)N2CCN(C(=O)c3ccco3)CC2)s1	none (no result: IMP-1 inh-1, VIM-2 inh)
CCC(C)NC(=O)c1cc2c(=O)n3cccc(C)c3nc2s1 (stereo not drawn)	VIM-2 inh 20.2 | IMP-1 inh-2 inactive | VIM-2 FRET inh inactive | TEM-1 inh inactive | VIM-2 confirm 2 26.7
CC(=O)c1c(-c2ccccc2)c2cc(Cl)ccc2n(C)c1=O	none
CC(C)Cn1c(-c2ccccc2F)n[nH]c1=S	VIM-2 inh 19.2 | IMP-1 inh-2 inactive | VIM-2 FRET inh 30.3 | TEM-1 inh inactive | VIM-2 confirm 2 20.9
COc1ccccc1C(=O)Nc1nnc(SCC(=O)NC2CCCC2)s1	VIM-2 inh 12.4 | IMP-1 inh-2 inactive | VIM-2 FRET inh 30.6 | TEM-1 inh inactive | VIM-2 confirm 2 24.2
CCN1CCN(c2cc(N3CCN(C(=O)c4ccco4)CC3)c3c4c(onc24)-c2ccccc2C3=O)CC1	VIM-2 inh 23.3 | IMP-1 inh-2 inactive | VIM-2 FRET inh inactive | TEM-1 inh inactive | VIM-2 confirm 2 20.8
COCCNC(=O)C1(C)CCCN(Cc2cc(-c3ccccc3)on2)C1 (stereo not drawn)	none (no result: dFosB activator, IMP-1 inh-1, VIM-2 inh)
COc1ccc(NC(=O)c2c(N)no[n+]2[O-])c(OC)c1	none
CSc1ccc(CN(C)C(=O)c2cccc(S(=O)(=O)N3CCN(Cc4ccccc4)CC3)c2)cc1	none (no result: IMP-1 inh-1, VIM-2 inh)
CCCCn1c(-c2ccco2)n[nH]c1=S	VIM-2 inh 42.5 | IMP-1 inh-2 inactive | VIM-2 FRET inh 72.1 | TEM-1 inh inactive | VIM-2 confirm 2 53.3
CCCCn1c(-c2sccc2C)n[nH]c1=S	VIM-2 inh 38.9 | IMP-1 inh-2 inactive | VIM-2 FRET inh 67.0 | TEM-1 inh inactive | VIM-2 confirm 2 50.1
O=C(Nc1ccsn1)c1ccc(Cl)cc1Cl	none
COc1ccc(N=Cc2cc(Cc3ccccc3Cl)cc([N+](=O)[O-])c2O)cc1OC	none
O=C(c1cc(-c2ccc(Br)cc2)on1)N1CCc2ccccc2C1	none
COc1cccc(-n2c(CNC(=O)OC(C)(C)C)n[nH]c2=S)c1	VIM-2 inh 18.9 | IMP-1 inh-2 inactive | VIM-2 FRET inh 44.1 | TEM-1 inh inactive | VIM-2 confirm 2 26.7
Cc1c(NC(=O)COC(=O)c2ccccc2Cl)c(=O)n(-c2ccccc2)n1C	none
COc1ccc(OC)c(S(=O)(=O)N(C)CC(=O)N2CCN(c3ccc(F)cc3)CC2)c1	none
CN(C)c1ccc(C=c2c3cc([N+](=O)[O-])ccc3n3c2cc(-c2ccccc2)[n+]3C)cc1	none (no result: IMP-1 inh-1, VIM-2 inh)
O=C(NCc1ccco1)c1ccc(-c2ccc(F)c(F)c2)c2ccoc12	none (no result: dFosB activator, IMP-1 inh-1, VIM-2 inh)
O=C1C=C(c2ccccc2C(F)(F)F)C[C@@H](c2ccc3c(c2)OCO3)C1	none (no result: IMP-1 inh-1, VIM-2 inh)
Cc1ccc(-c2nn(C)c(=O)c3ccccc23)cc1S(=O)(=O)NCCN1CCOCC1	VIM-2 inh 14.4 | IMP-1 inh-2 inactive | VIM-2 FRET inh inactive | TEM-1 inh inactive | VIM-2 confirm 2 28.3
Cc1c(CC(=O)N[C@@H](C)C(=O)O)c(=O)oc2cc3occ(-c4ccccc4)c3cc12	none
CCN(CC)CCCNC(=O)CCC(=O)Nc1ccc2nc(N3CCCCC3)cc(C)c2c1	none
CCOC(=O)[C@H]1[C@H]2COc3ccc(OC)cc3[C@@H]2N2C(=O)c3ccccc3NC(=O)[C@@]12C	none (no result: IMP-1 inh-1, VIM-2 inh)
CCOC(=O)N1CCN(C(=O)c2cc3c(=O)n4cccc(C)c4nc3s2)CC1	VIM-2 inh 16.2 | IMP-1 inh-2 inactive | VIM-2 FRET inh inactive | TEM-1 inh inactive | VIM-2 confirm 2 23.7
Cc1c(C)c2c(OCC(=O)N[C@@H](C)C(=O)O)cc3c(c2oc1=O)CCC(C)(C)O3	VIM-2 inh 46.2 | IMP-1 inh-2 inactive | VIM-2 FRET inh 69.8 | TEM-1 inh inactive | VIM-2 confirm 2 53.1
Cc1cccc2cc(CN(Cc3nnnn3C3CCCCC3)C3CCCC3)c3nnnn3c12	none
CC(C)Cn1c(-c2ccco2)nc2c(c(=O)c3ccccc3n2C)c1=O	VIM-2 inh 13.5 (no result: dFosB activator, HTR2A ag) | IMP-1 inh-2 inactive | VIM-2 FRET inh inactive | TEM-1 inh inactive | VIM-2 confirm 2 31.9
CCCCn1c(-c2ccoc2C)n[nH]c1=S	VIM-2 inh 16.2 | IMP-1 inh-2 inactive | VIM-2 FRET inh 45.4 | TEM-1 inh inactive | VIM-2 confirm 2 30.2
Cc1c(C)c2c(OCC(=O)N3CCC[C@H]3C(=O)O)cc3c(c2oc1=O)CCC(C)(C)O3	VIM-2 inh 69.9 | IMP-1 inh-2 inactive | VIM-2 FRET inh 85.3 | TEM-1 inh inactive | VIM-2 confirm 2 72.4

Screening results deposited in PubChem BioAssay by several laboratories.
